The record followed here is ChEMBL document CHEMBL3994608, “Design, synthesis and antimicrobial activities of thiouracil derivatives containing triazolo-thiadiazole as SecA inhibitors” (Eur J Med Chem, 2017).

Converted amounts (≈) assume the structure as drawn.

The subject of test [1] is Bacillus subtilis. Kind of test: Antibacterial activity against Bacillus subtilis at 25 ug/ml after overnight incubation by plate colony counting method relative to control. It is filed as functional. The gist of the method:
(§1)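 Plate colony counting on nutrient agar. Suspensions made from fresh colonies on NA slants grown 24 h, then serially diluted tenfold in sterile water. Duplicate aliquots of the 10^-5 and 10^-6 dilutions spread on NA plates containing test compound at 25 µg/mL; control plates NA only. Incubated overnight at 35 °C, colonies counted, inhibition given as percentage.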

Test [2] concerns Staphylococcus aureus. The experiment in a line: Antibacterial activity against Staphylococcus aureus at 25 ug/ml after overnight incubation by plate colony counting method relative to control. It is filed as functional. An outline of the steps:
as §1

Test [3] has as its system Bacillus amyloliquefaciens. Kind of test: Antibacterial activity against Bacillus amyloliquefaciens at 25 ug/ml after overnight incubation by plate colony counting method relative to control. In kind it is functional. The gist of the method:
as §1

The nature of test [4]: Inhibition of Escherichia coli BL21.19 SecA after 30 mins by malachite green dye-based assay. An outline of the steps: (§2)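 SecA ATPase from E. coli BL21.19. Reaction contains Tris-HCl buffer (pH 7.6, with KCl, NH4Cl, DTT, Mg(OAc)2), […], […] and sample, diluted with distilled water; water as blank. Incubated 37 °C for 30 min. Malachite green/ammonium molybdate/Triton X-100 colour reagent added, then 34% citrate after 1 min. Absorbance read at 660 nm and inhibition calculated from it.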

For test [5], the system named is Escherichia coli. Kind of test: Inhibition of Escherichia coli BL21.19 SecA at 20 ug/ml after 30 mins by malachite green dye-based assay relative to control. An outline of the steps: as §2
Test [6] has as its system Escherichia coli. Kind of test: Inhibition of Escherichia coli BL21.19 SecA at 10 ug/ml after 30 mins by malachite green dye-based assay relative to control. The gist of the method: as §2

For the compound `N#Cc1c(-c2ccccc2Cl)nc(SCc2ccc(-c3nn4c(-c5ccccc5)nnc4s3)cc2)[nH]c1=O`, the inhibition at 25 µg/mL in test [1] came to 55%; in test [2], 46%; in test [3] it was 66%.
For `N#Cc1c(-c2ccc(Cl)cc2Cl)nc(SCc2ccc(-c3nn4c(-c5ccccc5Cl)nnc4s3)cc2)[nH]c1=O`, the inhibition at 25 µg/mL in test [1] was found to be 92%; in test [2], 85%; in test [3] it was 80%. Further, the IC50 entry in test [4] is “Nd(Insoluble)”.
On to `N#Cc1c(-c2c(Cl)cccc2Cl)nc(SCc2ccc(-c3nn4c(-c5c(Cl)cccc5Cl)nnc4s3)cc2)[nH]c1=O`, for which the inhibition at 25 µg/mL in test [1] amounted to 84%; in test [2], 82%; in test [3], 86%.
The like results for `CCn1cc(C(=O)O)c(=O)c2cc(F)c(N3CCNCC3)cc21` [NORFLOXACIN] were, in that order, 85%, 86% and 89%.
Turning to `N#Cc1c(-c2ccc(-c3ccccc3)cc2)nc(SCc2ccc(-c3nn4c(-c5ccccc5Cl)nnc4s3)cc2)[nH]c1=O`, the inhibition at 25 µg/mL in test [1] was 88%; in test [2] it was 83%; in test [3], 81%.
Turning to `N#Cc1c(-c2c(Cl)cccc2Cl)nc(SCc2ccc(-c3nn4c(-c5ccccc5Cl)nnc4s3)cc2)[nH]c1=O`, the inhibition at 25 µg/mL in test [1] is 63%; in test [2], 56%; in test [3], 78%.
`N#Cc1c(-c2ccc(-c3ccccc3)cc2)nc(SCc2ccc(-c3nn4c(-c5ccccc5)nnc4s3)cc2)[nH]c1=O`: the inhibition at 25 µg/mL in test [1] is 57%; in test [2], 68%; in test [3] it was 58%.
The like results for `N#Cc1c(-c2ccc(Cl)cc2)nc(SCc2ccc(-c3nn4c(-c5ccccc5)nnc4s3)cc2)[nH]c1=O` were, in that order, 51%, 49% and 62%.
Consider `N#Cc1c(-c2ccc(-c3ccccc3)cc2)nc(SCc2ccc(CSc3nc(-c4ccc(-c5ccccc5)cc4)c(C#N)c(=O)[nH]3)cc2)[nH]c1=O`, for which the inhibition at 25 µg/mL in test [1] worked out at 62%; in test [2], 87%; in test [3], 85%. In addition, the IC50 in test [4] was found to be 20.8 µg/mL (≈ 29.2 µM).
Take `N#Cc1c(-c2ccc(-c3ccccc3)cc2)nc(SCc2ccc(-c3nn4c(-c5c(Cl)cccc5Cl)nnc4s3)cc2)[nH]c1=O`: the values for the inhibition at 25 µg/mL in test [1], in test [2] and in test [3] were 86%, 84% and 82%, respectively.
For `N#Cc1c(-c2ccccc2)nc(SCc2ccc(-c3nn4c(-c5ccccc5)nnc4s3)cc2)[nH]c1=O`, in that order: 48%, 44% and 57%.
Consider `N#Cc1c(-c2ccc(Cl)cc2Cl)nc(SCc2ccc(-c3nn4c(-c5c(Cl)cccc5Cl)nnc4s3)cc2)[nH]c1=O`, for which the inhibition at 25 µg/mL turned out to be 86% in test [1], 81% in test [2] and 78% in test [3].
Consider `N#Cc1c(-c2ccc(Cl)cc2Cl)nc(SCc2ccc(-c3nn4c(-c5ccccc5)nnc4s3)cc2)[nH]c1=O`, for which the values for the inhibition in test [5] and in test [6] were 72% and 51%, respectively. Besides, the values for the inhibition at 25 µg/mL in test [1], in test [2] and in test [3] were 90%, 88% and 82%, respectively. This compound gave an IC50 in test [4] of 9.7 µg/mL (≈ 16.5 µM).
As for `N#Cc1c(-c2c(Cl)cccc2Cl)nc(SCc2ccc(-c3nn4c(-c5ccccc5)nnc4s3)cc2)[nH]c1=O`, the values for the inhibition at 25 µg/mL in test [1], in test [2] and in test [3] were 49%, 56% and 60%, respectively.

One may read the inhibition as the relative decrease from the control value, in per cent. A high value points to a strong effect. As a reminder, the IC50 is the concentration needed to halve the response being measured. A low value points to greater potency.
